Experimental data from different studies.
Protocols differ between the studies behind these lines.
Target: Kappa-type opioid receptor (OPRK1, Homo sapiens, UniProt P41145)

For `CCOCc1nc(O)c(-c2nnc(Cc3ccc(Cl)cn3)o2)c(O)c1-c1c(OC)cccc1OC`, the IC50 was > 30 µM (ligand displacement, radioligand).
`O[C@@H]1[C@H](O)[C@@H]2C[C@@H]2[C@H]1n1cnc2c(NCCc3ccccc3)nc(C#Cc3ccccc3)nc21` gave a Ki of > 10 µM (cell-free assay).
With `Cc1nccc2c1c(=O)n(C)c1cc(OC[C@@H](N)CC(C)C)c(C#N)cc21` the IC50 was 29 µM (cell-free assay).
`OC[C@@]12C[C@@H]1[C@@H](n1cnc3c(NC(C4CCCC4)C4CCCC4)nc(Cl)nc31)[C@H](O)[C@@H]2O` gave a Ki of 0.11 µM (cell-free assay, radioligand).
The Ki of `Cc1ccc(C(=O)NCC2CCN(Cc3ccc(C(C)C)cc3)CC2)cc1` is reported as > 10 µM (cell-free assay).
`O=C(c1ccccn1)N(Cc1cccs1)C1(C(=O)NC2CCCCC2)CCCCC1` gave an EC50 of 0.11 µM (β-arrestin recruitment, agonist).
With `CNC(=O)[C@@]12C[C@@H]1[C@@H](n1cnc3c(NC)cc(C#Cc4ccc(Cl)s4)nc31)[C@H](O)[C@@H]2O` the Ki was > 10 µM (cell-free assay).
With `Cc1cc(C)nc(C(=O)NC[C@@H]2CCCN(Cc3ccc(F)c(F)c3)C2)c1` the Ki was 6.46 µM (cell-free assay).
With `CCCCN1CCC(COC(=O)c2ccc(N)c(OCF)c2)CC1` the Ki was > 10 µM (cell-free assay, radioligand).
With `O[C@@H]1[C@H](O)[C@@H]2C[C@@H]2[C@H]1n1cnc2c(NCc3cccc(Cl)c3)ncnc21` the Ki was > 10 µM (cell-free assay).
For `Clc1ccc(CSc2nnc(-c3ccccn3)n2Cc2cccs2)cc1Cl`, the EC50 was 0.39 µM (β-arrestin recruitment, agonist, imaging).
With `OCCCN1CC[C@@H]2C[C@H]1c1cc(-c3ccc(C(F)(F)F)cc3)ccc12` the Ki was 7.09 µM (ligand displacement, radioligand).
